A selection follows.
Apaf1 activ: activators of human Apaf-1 apoptosome, primary screen, biochemical, DEVD-Rh110 fluorescence, uHTS | Apoptotic protease-activating factor 1 (Homo sapiens), O14727 | Apaf-1 apoptosome caspase-3 activation; stronger effect = lower value | activity change, negative = activation, % at 20 µM | actives 0.31% (n = 330,000);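 active = activity change at or below -40% at 20 µM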
Target sequence (O14727 whole entry, looked up): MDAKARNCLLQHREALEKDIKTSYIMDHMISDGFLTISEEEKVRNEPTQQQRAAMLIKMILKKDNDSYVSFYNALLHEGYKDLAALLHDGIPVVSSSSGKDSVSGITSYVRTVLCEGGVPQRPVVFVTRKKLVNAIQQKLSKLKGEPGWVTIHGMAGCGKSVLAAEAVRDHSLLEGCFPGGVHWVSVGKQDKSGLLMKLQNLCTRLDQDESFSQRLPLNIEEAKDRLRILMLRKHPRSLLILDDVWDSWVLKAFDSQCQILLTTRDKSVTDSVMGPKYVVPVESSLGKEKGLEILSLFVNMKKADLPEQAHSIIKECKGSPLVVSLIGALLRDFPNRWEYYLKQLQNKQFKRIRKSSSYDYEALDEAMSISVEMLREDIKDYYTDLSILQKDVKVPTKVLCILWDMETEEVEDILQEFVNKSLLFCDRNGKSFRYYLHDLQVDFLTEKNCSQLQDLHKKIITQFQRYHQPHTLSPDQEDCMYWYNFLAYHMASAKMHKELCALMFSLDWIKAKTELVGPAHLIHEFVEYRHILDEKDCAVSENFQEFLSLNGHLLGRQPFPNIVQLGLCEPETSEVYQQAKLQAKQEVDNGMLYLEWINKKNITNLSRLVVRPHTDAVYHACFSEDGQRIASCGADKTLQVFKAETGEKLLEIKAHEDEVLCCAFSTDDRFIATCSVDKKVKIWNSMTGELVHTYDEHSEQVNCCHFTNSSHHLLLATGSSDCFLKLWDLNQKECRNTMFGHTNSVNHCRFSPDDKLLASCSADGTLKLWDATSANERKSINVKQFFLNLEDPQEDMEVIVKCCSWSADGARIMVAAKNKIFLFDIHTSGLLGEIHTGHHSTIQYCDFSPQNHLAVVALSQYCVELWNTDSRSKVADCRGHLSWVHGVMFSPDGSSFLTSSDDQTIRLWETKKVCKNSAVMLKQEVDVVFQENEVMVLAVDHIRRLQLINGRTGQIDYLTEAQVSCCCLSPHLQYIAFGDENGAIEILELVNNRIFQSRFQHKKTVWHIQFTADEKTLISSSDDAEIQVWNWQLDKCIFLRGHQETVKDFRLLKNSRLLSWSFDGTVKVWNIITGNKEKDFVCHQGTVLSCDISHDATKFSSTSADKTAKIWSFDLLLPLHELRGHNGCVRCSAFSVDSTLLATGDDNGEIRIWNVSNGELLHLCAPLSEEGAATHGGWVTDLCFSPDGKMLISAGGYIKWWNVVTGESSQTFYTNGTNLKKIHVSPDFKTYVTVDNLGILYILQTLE
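Schedule: 30 min preincubation, 50 min reaction, room temperature / System: biochemical Apaf-1 apoptosome reconstitution / Medium: 20 mM HEPES pH 7.5 with CHAPS, BSA / Evaluation: Caspase-3 cleavage activity downstream of Apaf-1 activation / Detection: Caspase-3-released Rh110 fluorescence, 540 nm emission, 480 nm excitation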
Rh110 act interf: Rh110 fluorescence interference by putative Apaf-1 activators, confirmation, artefact control for Apaf-1 activator project, biochemical, 20 µM; shares compounds with Apaf1 activ; quenched caspase reaction, Ex480/Em540; fluorescence interference (activity change), % at 20 µM, hits read low; 980 tested, under 10 active; AID 504616, 2011;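 active = mean activity change at or below -40% when tested at 20 µM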
Apaf-1 act conf2: Apaf-1 activators, single-dose retest, confirmation, biochemical, fluorescence, DEVD-Rh110, 20 µM. actives 5% (n = 980). activity change, negative = activation, % at 20 µM. AID 504617, 2011. shares compounds with Apaf1 activ. reconstituted apoptosome caspase-3 activity; stronger effect = lower value;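 active = mean activity change at or below -40%, meaning activation of 40% or more, at 20 µM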
Fluor interf act: fluorescence interference of Apaf-1 activator hits, dose response, artefact control for Apaf-1 activator project; shares compounds with Apaf1 activ; fluorescence interference counterscreen, Apaf-1 activator assay; EC50, µM; 55 tested, under 10 active; AID 588592, 2011; call rule not given here
Each line names hits and unclear results; the compound was inactive in the other large screens (follow-up assays come after a bar, where shown).

CCOC(=O)C1CCCN(C(=O)c2cc(S(=O)(=O)N3CCCCCC3)ccc2OC)C1 (stereo not drawn)	none
CC[n+]1c(/C=C/N(C)c2ccccc2)n(-c2ccccc2)c2ccc(-c3nc4ccccc4s3)cc21	none
COCCN(CCOC)Cc1c(O)ccc2c3c(c(=O)oc12)CCC3	Apaf1 activ -336 | Rh110 act interf inactive | Apaf-1 act conf2 inactive
O=C(N/N=C/c1cc(Cl)cc([N+](=O)[O-])c1O)NC12CC3CC(CC(C3)C1)C2	Apaf1 activ -55.6 | Rh110 act interf inactive | Apaf-1 act conf2 -121.2 | Fluor interf act inactive
CC(=O)c1ccc(OCC(=O)NCC(c2ccco2)N2CCCCC2)cc1 (stereo not drawn)	Apaf1 activ -44 | Rh110 act interf inactive | Apaf-1 act conf2 inactive
C#CCOCCOCCOCCNc1nc(N2CCN(C(=O)[C@H](Cc3ccc(O)cc3)n3cc([C@@H](N)C(C)CC)nn3)CC2)nc(N2CCN(C(=O)[C@H](Cc3cc4ccccc4[nH]3)n3cc([C@@H](N)Cc4ccc(O)cc4)nn3)CC2)n1 (stereo partly drawn)	none
CC(NC(=O)c1ccccc1Cl)C(=O)O (stereo not drawn)	Apaf1 activ -532 | Rh110 act interf inactive | Apaf-1 act conf2 inactive
O=C(NCCO)Nc1ccc2nc(-c3ccco3)c(-c3ccco3)nc2c1	none
CCN(CC)C(=O)C1CCCN(C(=O)Nc2ccc3nsnc3c2)C1 (stereo not drawn)	none
CSc1ccccc1NC(=O)CN(C)C(=O)c1ccc2c(c1)OCCO2	Apaf1 activ -74 | Rh110 act interf inactive | Apaf-1 act conf2 inactive
Cc1cc(N2CCN(C)CC2)ccc1NC(=O)c1ccc(-c2ccc(Cl)cc2)o1	none
O=C(C[n+]1cccc(C(=O)N/N=C/c2ccc(Br)cc2)c1)c1ccccc1	none
Cc1[nH]n(-c2ccccc2)c(=S)c1C=NCCCN=Cc1c(C)[nH]n(-c2ccccc2)c1=S	none
CC(C)Cn1c(N)c(C(=O)NCC2CCCO2)c2nc3ccccc3nc21 (stereo not drawn)	none
CC(=O)N1CCOc2ccc(S(=O)(=O)N(C)c3ccc(C)cc3)cc21	none
C#CCOCCOCCOCCNc1nc(N2CCN(C(=O)[C@H](CCCCN)n3cc([C@@H](N)[C@H](C)CC)nn3)CC2)nc(N2CCN(C(=O)[C@H](CCCCN)n3cc([C@@H](N)CC(N)=O)nn3)CC2)n1	none
Cc1c(C(=O)N(C)CCOc2ccccc2)oc2c(Cl)cccc12	none
O=C1c2ccccc2[C@@H]2C[C@@H](O)[C@H](Nc3cccc4ccccc34)CCN12	none
O=C1c2ccccc2C(O)N1Cc1cccs1 (stereo not drawn)	Apaf1 activ -41 | Rh110 act interf inactive | Apaf-1 act conf2 inactive
CSc1ccccc1NC(=O)c1cc(S(=O)(=O)N(C)C)ccc1N1CCCC1	none
O=C(Nc1ccccc1C(=O)N1CCN(Cc2ccccc2)CC1)c1ccccc1	Apaf1 activ -95 | Rh110 act interf inactive | Apaf-1 act conf2 inactive
COC(=O)C1=C(C)N(Cc2ccccc2)C(=NCc2cccc(C(F)(F)F)c2)N[C@H]1c1cccc(C(F)(F)F)c1	none
C#CCOCCOCCOCCNc1nc(N2CCN(C(=O)CCCCCCCCCCNC(=O)[C@H]([C@@H](C)CC)n3cc(CCCCCN)nn3)CC2)nc(N2CCN(C(=O)CCCCCCCCCCNC(=O)[C@H]([C@@H](C)CC)n3cc(CCCCN=C(N)N)nn3)CC2)n1	none
COC(=O)c1[nH]c2cc(C)ccc2c1NC(=O)CN1CCc2cc(OC)c(OC)cc2C1	Apaf1 activ -176 | Rh110 act interf inactive | Apaf-1 act conf2 inactive
CCN1CCN(C2=C(NS(=O)(=O)c3ccc(Br)cc3)C(=O)c3ccccc3C2=O)CC1	none
c1coc(-c2nc(-c3ccco3)c(-c3ccco3)nc2-c2ccco2)c1	none
CNC[C@@H]1Oc2ccc(NC(=O)Nc3cccc4ccccc34)cc2C(=O)N([C@@H](C)CO)C[C@@H]1C	none
CCOc1cccc2sc(N(CCCN(C)C)C(=O)c3ccc(S(=O)(=O)N(CC)Cc4ccccc4)cc3)nc12	none
CCOc1cc(/C=C2/C(=O)N(c3ccccc3)N=C2C)ccc1OC(=O)c1ccco1	none
C=CCc1cccc(/C=N/NC(=O)CNc2cccc3ccccc23)c1O	none
N#Cc1nc(-c2ccc(OCc3ccc(Cl)cc3)cc2)oc1N1CCC(C(N)=O)CC1	Apaf1 activ -82.1 | Rh110 act interf inactive | Apaf-1 act conf2 -96.4 | Fluor interf act inactive
CC(C)NS(=O)(=O)c1ccc(OCC(=O)N(C)Cc2ccccc2)cc1	Apaf1 activ -555.1 | Rh110 act interf inactive | Apaf-1 act conf2 inactive
N=C1SC(c2ccccc2)C(=O)N1c1ncc(Cc2ccccc2Cl)s1 (stereo not drawn)	Apaf1 activ -170.9 | Rh110 act interf inactive | Apaf-1 act conf2 inactive
CCCCCc1cc(=O)oc2c(C(CCN3CCCC(C)C3)c3ccc(N(C)C)cc3)c(OC)cc(OC)c12 (stereo not drawn)	none
COC(=O)C1(C)CCc2cc(OC)ccc2C1=O (stereo not drawn)	Apaf1 activ -81 | Rh110 act interf inactive | Apaf-1 act conf2 inactive
COC(=O)CCC(=O)OC1(C)C(=O)C=C2C=C(C3CC3)N(C3CC3)C=C2C1=O (stereo not drawn)	none
CCC[C@@H](CN1CCC[C@H]1CN1C(N)=NC[C@@H]1Cc1ccccc1)N1C[C@@H](Cc2ccccc2)N(CCCC2CCCC2)C1=N	none
NC(=O)CSc1ncc(-c2ccc([N+](=O)[O-])cc2)[nH]1	Apaf1 activ -244 | Rh110 act interf inactive | Apaf-1 act conf2 inactive
Cc1cc(C)n2nc(C(=O)N3CCCC(CNS(=O)(=O)c4cccs4)C3)cc2n1 (stereo not drawn)	Apaf1 activ -394 | Rh110 act interf inactive | Apaf-1 act conf2 inactive
CC(C)(C)OC(=O)[C@H](CCCCN)NC(=O)c1[nH]cnc1C(=O)N[C@@H](Cc1ccccc1)C(=O)OCc1ccccc1	none
CNC(=O)c1[nH]cnc1C(=O)Nc1ccc(C)cc1	Apaf1 activ -205 | Rh110 act interf inactive | Apaf-1 act conf2 inactive
S=c1nc(-c2ccc(Cl)cc2)[nH][nH]1	Apaf1 activ -396 | Rh110 act interf inactive | Apaf-1 act conf2 inactive
C/C(=N\NC(=O)c1ccc(NS(=O)(=O)c2cccs2)cc1)c1ccc(Cl)cc1	Apaf1 activ -46 | Rh110 act interf inactive | Apaf-1 act conf2 inactive
CCCCCCCCCCCCCCCC[N+](C)(C)CCN(Cc1ccc(OC)cc1)c1ncccn1	none
CCCCCCN(C(=O)CCCCCN1C(=O)NC(c2ccc(-c3ccccc3)cc2)C(C(=O)OCc2ccccc2)=C1C)C(C(=O)NCCCC)c1cccc(C(=O)OC)c1 (stereo not drawn)	none
CCN(CC(=O)NCc1cccs1)C(=O)C1CC(=O)N(c2ccc(OC)cc2OC)C1 (stereo not drawn)	none
N#C/C(=C/c1cn(-c2ccccc2)nc1-c1cccc(OCc2ccc(F)cc2)c1)C(=O)NCCCn1ccnc1	none
COc1ccccc1N1C(C)=CC(=C(C#N)c2nc3ccccc3s2)C=C1C	none
O=[N+]([O-])c1cc2c(cc1C=Nc1ccccc1)OCO2	none
Cc1ccc(S(=O)(=O)/N=C2\C=C(Nc3ccc(O)cc3)C(=O)c3ccccc32)cc1	none
COc1cc(/C=C2\SC(=O)N(c3cccc(Cl)c3)C2=O)cc([N+](=O)[O-])c1O	Apaf1 activ -142 | Rh110 act interf inactive | Apaf-1 act conf2 -132 | Fluor interf act inactive
O=C1NC(c2ccc(-c3ccccc3[N+](=O)[O-])o2)C(C(=O)c2ccc(F)cc2)C(O)(C(F)(F)F)N1 (stereo not drawn)	none
COc1ccc(NC(=O)CCCCCN2C(=O)c3cccc([N+](=O)[O-])c3C2=O)c(OC)c1	none
O=C1Cc2cc([N+](=O)[O-])ccc2N1c1c(Cl)cccc1Cl	none
COc1ccc2cc1Oc1ccc(cc1)CC1c3c(cc(OC)c4c3Oc3cc5c(cc3O4)CCNC5C2)CCN1C (stereo not drawn)	none

Screens: PubChem, Sanford-Burnham Center for Chemical Genomics
